Measurements reported in ChEMBL document CHEMBL2331274, “SAR based design of nicotinamides as a novel class of androgen receptor antagonists for prostate cancer” (J Med Chem, 2013).
The source made the active and inactive calls. The rule behind the calls is not given here.

Assays:
Androgen receptor [1] = biological target: T1, Androgen receptor (Mus musculus, UniProt P19091); assay: Displacement of [3H] ]5alpha-DHT from mouse androgen receptor expressed in monkey COS7 cells after 2 hrs by scintillation counting analysis; type: cell-based, COS-7
T1 sequence (P19091 whole entry): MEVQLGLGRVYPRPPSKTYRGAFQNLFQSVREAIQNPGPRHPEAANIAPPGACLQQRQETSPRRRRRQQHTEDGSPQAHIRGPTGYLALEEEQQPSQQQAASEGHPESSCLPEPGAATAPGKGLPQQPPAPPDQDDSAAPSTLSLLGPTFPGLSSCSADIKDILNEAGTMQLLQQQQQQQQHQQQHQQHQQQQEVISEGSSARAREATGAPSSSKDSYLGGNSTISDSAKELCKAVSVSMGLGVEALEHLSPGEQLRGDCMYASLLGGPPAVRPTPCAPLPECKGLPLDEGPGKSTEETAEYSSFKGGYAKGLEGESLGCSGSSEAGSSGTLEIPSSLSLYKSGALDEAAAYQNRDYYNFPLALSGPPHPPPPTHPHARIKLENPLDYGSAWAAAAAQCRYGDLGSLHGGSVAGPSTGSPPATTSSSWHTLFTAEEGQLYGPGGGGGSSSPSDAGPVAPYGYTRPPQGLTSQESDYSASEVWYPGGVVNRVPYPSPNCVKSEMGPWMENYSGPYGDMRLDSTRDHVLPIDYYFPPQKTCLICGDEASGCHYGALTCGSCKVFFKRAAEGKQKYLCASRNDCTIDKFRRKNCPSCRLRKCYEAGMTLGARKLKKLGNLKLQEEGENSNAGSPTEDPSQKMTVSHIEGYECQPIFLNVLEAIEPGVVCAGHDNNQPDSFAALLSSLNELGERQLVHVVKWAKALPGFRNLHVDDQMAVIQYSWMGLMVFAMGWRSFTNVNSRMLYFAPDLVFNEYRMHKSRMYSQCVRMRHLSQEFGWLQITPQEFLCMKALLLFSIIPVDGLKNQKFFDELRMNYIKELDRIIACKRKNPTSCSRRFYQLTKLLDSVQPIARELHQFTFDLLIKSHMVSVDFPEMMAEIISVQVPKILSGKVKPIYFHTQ

[2] = biological target: T2, Androgen receptor (Homo sapiens) (UniProt P10275); assay: Inhibition of androgen receptor-mediated SRC1 coactivator recruitment in human PPC1 cells at 10 uM after 1 hr by DAPI staining-based fluorescence microscopic analysis; type: cell-based; conditions: PPC-1
T2 sequence (whole entry): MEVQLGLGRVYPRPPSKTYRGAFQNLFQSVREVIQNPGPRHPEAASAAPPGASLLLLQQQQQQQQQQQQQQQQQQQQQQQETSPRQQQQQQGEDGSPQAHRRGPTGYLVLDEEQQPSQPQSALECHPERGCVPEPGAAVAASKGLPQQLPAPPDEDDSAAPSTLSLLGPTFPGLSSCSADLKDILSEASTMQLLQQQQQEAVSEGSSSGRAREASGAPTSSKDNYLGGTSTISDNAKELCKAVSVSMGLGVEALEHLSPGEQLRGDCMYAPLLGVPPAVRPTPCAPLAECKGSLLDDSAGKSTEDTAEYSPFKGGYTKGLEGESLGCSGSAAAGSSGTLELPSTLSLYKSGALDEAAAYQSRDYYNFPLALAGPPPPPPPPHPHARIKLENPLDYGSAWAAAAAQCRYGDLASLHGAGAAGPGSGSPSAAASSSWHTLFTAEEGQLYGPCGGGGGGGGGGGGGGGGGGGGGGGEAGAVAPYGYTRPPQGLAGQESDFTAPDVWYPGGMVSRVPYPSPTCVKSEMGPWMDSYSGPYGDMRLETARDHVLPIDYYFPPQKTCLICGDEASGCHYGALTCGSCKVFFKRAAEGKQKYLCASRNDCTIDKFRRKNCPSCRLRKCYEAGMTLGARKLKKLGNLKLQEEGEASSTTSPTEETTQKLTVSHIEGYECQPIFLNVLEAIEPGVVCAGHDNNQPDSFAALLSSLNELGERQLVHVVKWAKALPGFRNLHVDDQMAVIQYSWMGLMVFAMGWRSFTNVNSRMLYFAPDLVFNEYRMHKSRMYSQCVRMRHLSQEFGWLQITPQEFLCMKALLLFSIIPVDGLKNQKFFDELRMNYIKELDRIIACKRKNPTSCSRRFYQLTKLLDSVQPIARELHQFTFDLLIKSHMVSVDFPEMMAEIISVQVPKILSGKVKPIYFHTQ

LNCaP [3] = assay: Cytotoxicity against human androgen-dependent LNCAP cells at 10 uM after 7 days by MTS/PMS assay relative to control; type: functional
LNCaP C4-2 = assay: (§1) Cytotoxicity against human androgen-independent/AR-positive C4-2 cells […] after 4 days by MTS/PMS assay; type: functional, cell-based
[4] = biological target: T2, Androgen receptor (Homo sapiens); assay: Inhibition of androgen receptor-mediated SRC2 coactivator recruitment in human PPC1 cells at 10 uM after 1 hr by DAPI staining-based fluorescence microscopic analysis; type: cell-based; conditions: PPC-1
[5] = biological target: T3, Androgen receptor (Mus musculus) (UniProt P19091); assay: Agonist activity at mouse androgen receptor at 10 uM after 24 hrs by cell-based luciferase reporter gene assay relative to control
T3 sequence (whole entry): T1 sequence (P19091 whole entry)
Summary of the method: (§2)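 Transcriptional activity is expressed as a percentage after 10 μM compound, given alone for agonist mode or with 10 nM DHT for antagonist mode. Data are from triplicate experiments.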

Androgen receptor [6] = biological target: T1, Androgen receptor; assay: Antagonist activity at mouse androgen receptor assessed as inhibition of transactivation after 24 hrs by cell-based luciferase reporter gene assay
PPC-1 = assay: Cytotoxicity against human androgen-independent/AR-negative PPC1 cells after 3 days by MTS/PMS assay; type: functional, cell-based
[7] = biological target: T3, Androgen receptor (Mus musculus); assay: Antagonist activity against mouse androgen receptor assessed as reduction of 10 nM DHT-induced transcriptional activity at 10 uM after 24 hrs by cell-based luciferase reporter gene assay relative to control; summary of the method: as §2
LNCaP [8] = assay: Cytotoxicity against human androgen-dependent LNCAP cells after 6 days by MTS/PMS assay; type: functional, cell-based; conditions: 144 h
[9] = as §1; type: functional, cell-based; conditions: LNCaP C4-2, 96 h
MEF = assay: Cytotoxicity against mouse MEF cells at 10 uM after 4 days by MTS/PMS assay; type: cell-based; conditions: 96 h
[10] = biological target: T2, Androgen receptor (Homo sapiens); assay: Inhibition of DHT-induced androgen receptor-mediated GFP-AR protein nuclear translocation in human PPC1 cells at 10 uM after 1 hr by DAPI staining-based fluorescence microscopic analysis; type: cell-based; conditions: PPC-1

Compound: Cc1cccc(NC(=O)c2ccc(N3CCc4ccccc4C3)nc2)n1
- Ki (Androgen receptor [1]): 1.46 µM
- inhibition [2]: Active
- growth inhibition (GI) (LNCaP [3]): Active
- growth inhibition (GI) (LNCaP C4-2): Active
- inhibition [4]: Active
- Activity [5]: 3%
- IC50 (Androgen receptor [6]): 4.45 µM
- Activity (PPC-1): inactive
- inhibition [7]: 89.9%

Compound: COc1ccc2c(c1OC)CCN(c1ccc(C(=O)Nc3cccc(C)n3)cn1)C2
- IC50 (LNCaP [8]): 0.68 µM
- Ki (Androgen receptor [1]): 25.6 µM
- inhibition [2]: Active
- inhibition of growth at 10 µM (LNCaP [3]; 168 h, read-out: GI): 90%
- IC50 [9]: 2.5 µM
- inhibition [4]: Active
- Activity [5]: 4.7%
- IC50 (Androgen receptor [6]): 0.99 µM
- Activity (PPC-1): inactive
- Activity (MEF): Non-toxic
- inhibition [10]: Active
- inhibition [7]: 95.6%
